Biological target: Urease (Canavalia ensiformis, UniProt P07374)
Assay: (§1) Inhibition of jack bean urease assessed as ammonia production after 15 mins by indophenol method
How it was run: (§2)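 Jack bean urease preincubated with test sample at 30 °C for 15 min in buffer containing 100 mM urea, pH 6.8. Ammonia measured by the indophenol method, using phenol reagent (1% w/v phenol, 0.005% w/v sodium nitroprusside) and alkali reagent (0.5% w/v NaOH, 0.1% active chloride NaOCl). Absorbance at 630 nm read after 50 min. Run in triplicate; % inhibition calculated from OD test/OD control; thiourea as standard.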

Chain of Urease (P07374 whole entry): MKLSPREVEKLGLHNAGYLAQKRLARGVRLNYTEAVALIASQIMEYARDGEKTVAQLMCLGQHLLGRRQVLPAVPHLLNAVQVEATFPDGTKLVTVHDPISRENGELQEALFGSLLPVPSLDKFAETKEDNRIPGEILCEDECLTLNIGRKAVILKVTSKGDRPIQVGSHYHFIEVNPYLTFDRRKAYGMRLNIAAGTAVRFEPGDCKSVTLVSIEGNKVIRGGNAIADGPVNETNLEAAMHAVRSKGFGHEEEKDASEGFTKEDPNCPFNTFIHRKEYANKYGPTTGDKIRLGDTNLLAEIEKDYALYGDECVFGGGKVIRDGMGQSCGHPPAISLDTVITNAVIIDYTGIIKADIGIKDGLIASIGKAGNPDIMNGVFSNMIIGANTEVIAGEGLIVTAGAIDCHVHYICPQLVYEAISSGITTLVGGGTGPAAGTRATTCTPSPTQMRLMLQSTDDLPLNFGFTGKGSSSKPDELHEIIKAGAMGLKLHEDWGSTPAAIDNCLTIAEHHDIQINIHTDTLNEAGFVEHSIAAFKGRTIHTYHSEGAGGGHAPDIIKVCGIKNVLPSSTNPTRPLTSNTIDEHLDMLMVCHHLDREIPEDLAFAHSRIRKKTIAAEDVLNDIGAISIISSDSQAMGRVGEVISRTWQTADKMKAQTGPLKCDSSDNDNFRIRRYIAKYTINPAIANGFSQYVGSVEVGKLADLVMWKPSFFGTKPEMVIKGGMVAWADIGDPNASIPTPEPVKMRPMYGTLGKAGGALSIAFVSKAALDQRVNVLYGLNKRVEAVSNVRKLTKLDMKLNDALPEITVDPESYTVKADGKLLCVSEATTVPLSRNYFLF

**Q.** With `Cc1ccc(Nc2nnc(-c3cccc([N+](=O)[O-])c3)s2)c(C)c1` as the compound, how does the IC50 read?
**A.** 398 µM

**Q.** Which IC50 does the source give for `Cc1cccc(Nc2nnc(-c3ccccc3)s2)c1C` here?
**A.** 426 µM

**Q.** With `Cc1ccc(-n2c(-c3cccc([N+](=O)[O-])c3)n[nH]c2=S)c(C)c1` as the compound, how does the IC50 read?
**A.** 45.6 µM

**Q.** With `Cc1cccc(Nc2nnc(-c3ccc(Cl)cc3)s2)c1C` as the compound, how does the IC50 read?
**A.** 484 µM

**Q.** For `Cc1ccc(-n2c(-c3cccc(Cl)c3)n[nH]c2=S)c(C)c1`, which IC50 is on record?
**A.** 460 µM

**Q.** With `Cc1cccc(C)c1Nc1nnc(-c2ccc(Cl)cc2)s1` as the compound, how does the IC50 read?
**A.** 215 µM

**Q.** For `Cc1cccc(C)c1-n1c(-c2cccc(Cl)c2)n[nH]c1=S`, which IC50 is on record?
**A.** 357 µM

**Q.** Which IC50 does the source give for `Cc1ccc(-n2c(-c3ccc(Cl)cc3)n[nH]c2=S)c(C)c1` here?
**A.** 171 µM

**Q.** With `Cc1cccc(C)c1Nc1nnc(-c2ccccc2Cl)s1` as the compound, how does the IC50 read?
**A.** 313 µM

**Q.** With `Cc1cccc(-n2c(-c3ccccc3)n[nH]c2=S)c1C` as the compound, how does the IC50 read?
**A.** 86 µM

Biological target: Urease (Canavalia ensiformis) (UniProt P07374)
Sequence (P07374 whole entry, looked up): as the sequence (P07374 whole entry) above
Assay: as §1
Design: inhibition: concentration or dose not given beside the values
How it was run: as §2

**Q.** Which inhibition does the source give for `Cc1ccc(Nc2nnc(-c3cccc([N+](=O)[O-])c3)s2)c(C)c1` here?
**A.** 73.4%

**Q.** For `Cc1cccc(Nc2nnc(-c3ccccc3)s2)c1C`, which inhibition is on record?
**A.** 56.8%

**Q.** With `Cc1cccc(C)c1-n1c(-c2ccccc2Cl)n[nH]c1=S` as the compound, how does the inhibition read?
**A.** 48.3%

**Q.** Which inhibition does the source give for `Cc1ccc(Nc2nnc(-c3ccc([N+](=O)[O-])cc3)s2)c(C)c1` here?
**A.** 7.2%

**Q.** Which inhibition does the source give for `Cc1cccc(C)c1-n1c(-c2ccc(Cl)cc2)n[nH]c1=S` here?
**A.** 7.5%

**Q.** For `Cc1ccc(-n2c(-c3cccc([N+](=O)[O-])c3)n[nH]c2=S)c(C)c1`, which inhibition is on record?
**A.** 97%

**Q.** For `Cc1ccc(-c2nnc(Nc3c(C)cccc3C)s2)cc1`, which inhibition is on record?
**A.** 27.1%

**Q.** For `Cc1cccc(-n2c(-c3ccc(Cl)cc3)n[nH]c2=S)c1C`, which inhibition is on record?
**A.** 48.3%

**Q.** Which inhibition does the source give for `Cc1ccc(-c2n[nH]c(=S)n2-c2c(C)cccc2C)cc1` here?
**A.** 6.8%

**Q.** With `Cc1cccc(Nc2nnc(-c3ccc(Cl)cc3)s2)c1C` as the compound, how does the inhibition read?
**A.** 52.8%

**Q.** For `Cc1ccc(-n2c(-c3cccc(Cl)c3)n[nH]c2=S)c(C)c1`, which inhibition is on record?
**A.** 53.1%

**Q.** With `Cc1cccc(C)c1Nc1nnc(-c2ccc(Cl)cc2)s1` as the compound, how does the inhibition read?
**A.** 91.1%

**Q.** With `Cc1ccccc1-c1n[nH]c(=S)n1-c1cccc(C)c1C` as the compound, how does the inhibition read?
**A.** 43.4%

**Q.** With `Cc1ccc(Nc2nnc(-c3cccc(Cl)c3)s2)c(C)c1` as the compound, how does the inhibition read?
**A.** 12.4%

**Q.** For `Cc1cccc(C)c1-n1c(-c2cccc(Cl)c2)n[nH]c1=S`, which inhibition is on record?
**A.** 64.8%

**Q.** For `Cc1ccc(-n2c(-c3ccc(Cl)cc3)n[nH]c2=S)c(C)c1`, which inhibition is on record?
**A.** 88.6%

**Q.** Which inhibition does the source give for `Cc1cccc(C)c1Nc1nnc(-c2ccccc2Cl)s1` here?
**A.** 82.8%

**Q.** Which inhibition does the source give for `Cc1cccc(-n2c(-c3ccccc3)n[nH]c2=S)c1C` here?
**A.** 93.4%

**Q.** Which IC10 does the source give for `NC(N)=S` here?
**A.** 21 µM

Tested on: Radical scavenging activity
Assay: Antioxidant activity assessed as DPPH free radical scavenging activity in cell-free system after 30 mins
Format: functional
How it was run: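 Compound dissolved in DMSO and DPPH in ethanol. Decrease in absorbance read at 515 nm after incubation. Percent radical scavenging calculated relative to a DMSO-treated control.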

**Q.** Which IC50 does the source give for `Cc1ccc(-n2c(-c3cccc([N+](=O)[O-])c3)n[nH]c2=S)c(C)c1` here?
**A.** 242 µM

**Q.** With `CCCOC(=O)c1cc(O)c(O)c(O)c1` [PROPYL GALLATE] as the compound, how does the IC50 read?
**A.** 30.5 µM

**Q.** For `Cc1cccc(C)c1Nc1nnc(-c2ccc(Cl)cc2)s1`, which IC50 is on record?
**A.** 320 µM

**Q.** With `Cc1ccc(-n2c(-c3ccc(Cl)cc3)n[nH]c2=S)c(C)c1` as the compound, how does the IC50 read?
**A.** 292 µM

Tested on: not listed separately
Assay: Antioxidant activity assessed as Superoxide anion radical scavenging activity in cell-free system
Format: functional
How it was run: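 NADH–NBT–PMS system in 0.1 M phosphate buffer, pH 7.4, with sample added from a 1 mM DMSO stock; other reagents made up in buffer. Run at room temperature. Superoxide followed as blue formazan formation at 560 nm.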

**Q.** For `Cc1ccc(Nc2nnc(-c3cccc([N+](=O)[O-])c3)s2)c(C)c1`, which IC50 is on record?
**A.** 131 µM

**Q.** For `Cc1ccc(Nc2nnc(-c3ccc([N+](=O)[O-])cc3)s2)c(C)c1`, which IC50 is on record?
**A.** 94.8 µM

**Q.** For `CCCOC(=O)c1cc(O)c(O)c(O)c1` [PROPYL GALLATE], which IC50 is on record?
**A.** 106 µM

**Q.** With `Cc1cccc(Nc2nnc(-c3ccc(Cl)cc3)s2)c1C` as the compound, how does the IC50 read?
**A.** 139 µM

**Q.** With `Cc1cccc(C)c1Nc1nnc(-c2ccc(Cl)cc2)s1` as the compound, how does the IC50 read?
**A.** 255 µM

**Q.** For `Cc1ccc(Nc2nnc(-c3cccc(Cl)c3)s2)c(C)c1`, which IC50 is on record?
**A.** 124 µM
